Data taken from ChEMBL document CHEMBL1777714, “Optimization of triazoles as novel and potent nonphlorizin SGLT2 inhibitors” (Bioorg Med Chem Lett, 2011).
In brackets after ≈: the same amount, converted by molar mass.

Columns and labels:
[1] = Solubility of the compound in phosphate buffered saline; assay type: physicochemical
How it was run: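 Solubility measured in PBS buffer, reported in µg/mL.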

[2] = Tmax in rat at 100 mg/kg, sc; assay type: ADME, organism-based; set-up: dose 100 mg/kg, route subcutaneous; details: in vivo
[3] = system: Rattus norvegicus; assay: AUC (0 to 24 hrs) in rat at 100 mg/kg, sc; assay type: ADME, organism-based, Plasma; set-up: time < 24 hr, dose 100 mg/kg, route subcutaneous; details: in vivo
[4] = Cmax in rat at 100 mg/kg, sc; assay type: ADME, organism-based; set-up: dose 100 mg/kg, route subcutaneous; details: in vivo
[5] = Cmax in rat at 70 mg/kg, sc; assay type: ADME, organism-based; set-up: dose 70 mg/kg, route subcutaneous; details: in vivo
[6] = Tmax in rat at 70 mg/kg, sc; assay type: ADME, organism-based; set-up: dose 70 mg/kg, route subcutaneous; details: in vivo
[7] = system: Rattus norvegicus; assay: AUC (0 to 24 hrs) in rat at 70 mg/kg, sc; assay type: ADME, organism-based, Plasma; set-up: time < 24 hr, dose 70 mg/kg, route subcutaneous; details: in vivo

| SMILES | solubility [1] | further results |
| --- | --- | --- |
| O=C1COc2c(Cl)cc(Cl)cc2N1Cc1nnc(CCc2ccc(Cl)cc2)n1CCC(F)(F)F | 1.6 µg/mL (≈ 3 µM) |  |
| O=C1COc2c(cc(Cl)cc2[N+](=O)[O-])N1Cc1nnc(-c2ccc(Cl)cn2)n1CCC(F)(F)F | 2.2 µg/mL (≈ 4.25 µM) |  |
| CCCn1c(CN2C(=O)COc3c2cc(Cl)cc3[N+](=O)[O-])nnc1-c1ccc(Cl)cn1 | 1 µg/mL (≈ 2.16 µM) |  |
| CCCn1c(CN2C(=O)COc3c2cc(C)cc3[N+](=O)[O-])nnc1-c1ccc(Cl)cn1 | 2 µg/mL (≈ 4.52 µM) |  |
| CCCn1c(CN2C(=O)COc3c(C)cc(C)cc32)nnc1-c1ccc(Cl)cn1 | 1.1 µg/mL (≈ 2.67 µM) |  |
| CCCn1c(CN2C(=O)COc3c(C)cc(C)cc32)nnc1-c1ccccn1 | 64 µg/mL (≈ 170 µM) | Tmax [2]: 8 h; AUC [3]: 16.2 µM·h; Cmax [4]: 1050 nM |
| CCCn1c(CN2C(=O)COc3c2cc(Cl)cc3[N+](=O)[O-])nnc1-c1ncccc1C | 80 µg/mL (≈ 181 µM) |  |
| CCCn1c(CN2C(=O)COc3c(C)cc(C)cc32)nnc1[C@@H]1C[C@H]1c1ccccc1 | 19 µg/mL (≈ 45.6 µM) |  |
| CCCn1c(CN2C(=O)COc3c(C)cc(C)cc32)nnc1[C@@H]1CCc2ccccc2C1 | 23 µg/mL (≈ 53.4 µM) |  |
| CCCn1c(CN2C(=O)COc3c(C)cc(C)cc32)nnc1C1Cc2ccccc2C1 | 35 µg/mL (≈ 84 µM) | Cmax [5]: 3500 nM; Tmax [6]: 24 h; AUC [7]: 61.6 µM·h |
